In ChEMBL document CHEMBL4689842, “EUbOPEN Chemogenomics Library wave 1” (2021):

Test system: U2OS
Assay: Multiplex assay against U2OS
Type: toxicity, cell-based
Details: human
Summary of the method: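 Values for tubulin, mitochondrial-mass and membrane-permeability phenotypes are per cents of cells with healthy nuclei. These cells were identified by CellPathfinder machine-learning gating of live cells that had been stained at seeding with Hoechst33342, BioTracker Green Microtubule Cytoskeleton Dye, MitoTracker Red and Annexin V Alexa Fluor 680 and imaged on a CQ1 microscope at 37°C and 5% CO2 after compound addition. The gating first set Hoechst high-intensity objects apart from normal cells, then split normal cells into healthy, pyknosed or fragmented nuclei, and pyknosed cells into mitotic or apoptotic.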

[1] = 12 h, 1 µM, compound concentration 1 uM, replicate 1
[2] = 12 h, 1 µM, compound concentration 1 uM, replicate 2
[3] = 12 h, 10 µM, compound concentration 10 uM, replicate 1
[4] = 12 h, 10 µM, compound concentration 10 uM, replicate 2
[5] = 24 h, 1 µM, compound concentration 1 uM, replicate 1
[6] = 24 h, 1 µM, compound concentration 1 uM, replicate 2
[7] = 24 h, 10 µM, compound concentration 10 uM, replicate 1
[8] = 24 h, 10 µM, compound concentration 10 uM, replicate 2
[9] = 48 h, 1 µM, compound concentration 1 uM, replicate 1
[10] = 48 h, 1 µM, compound concentration 1 uM, replicate 2
[11] = 48 h, 10 µM, compound concentration 10 uM, replicate 1
[12] = 48 h, 10 µM, compound concentration 10 uM, replicate 2

Cc1csc2c(N[C@@H](C)CN3CCN(S(=O)(=O)c4ccc(Cl)c(Cl)c4)CC3)ncnc12
Population Apoptotic (%) [1]: 70% | Population Fragmented Nuclei (%) [1]: 14% | Population Healthy Nuclei (%) [1]: 66% | Population Hoechst High Intensity Objects (%) [1]: 8% | Population Membrane Permeable-Phenotype (%) [1]: 4% | Population Mitochondria Different-Phenotype (%) [1]: 31% | Population Mitotic Cells (%) [1]: 30% | Population Normal (%) [1]: 91% | Population Pyknosed Nuclei (%) [1]: 19% | Population Tubulin-Different-Phenotype (%) [1]: 50% | Total Cell Count [1]: 158 | Population Apoptotic (%) [2]: 16% | Population Fragmented Nuclei (%) [2]: 5% | Population Healthy Nuclei (%) [2]: 84% | Population Hoechst High Intensity Objects (%) [2]: 5% | Population Membrane Permeable-Phenotype (%) [2]: 6% | Population Mitochondria Different-Phenotype (%) [2]: 33% | Population Mitotic Cells (%) [2]: 83% | Population Normal (%) [2]: 95% | Population Pyknosed Nuclei (%) [2]: 10% | Population Tubulin-Different-Phenotype (%) [2]: 47% | Total Cell Count [2]: 48 | Population Apoptotic (%) [3]: 53% | Population Fragmented Nuclei (%) [3]: 15% | Population Healthy Nuclei (%) [3]: 57% | Population Hoechst High Intensity Objects (%) [3]: 9% | Population Membrane Permeable-Phenotype (%) [3]: 55% | Population Mitochondria Different-Phenotype (%) [3]: 100% | Population Mitotic Cells (%) [3]: 46% | Population Normal (%) [3]: 90% | Population Pyknosed Nuclei (%) [3]: 27% | Population Tubulin-Different-Phenotype (%) [3]: 100% | Total Cell Count [3]: 114 | Population Apoptotic (%) [4]: 75% | Population Fragmented Nuclei (%) [4]: 12% | Population Healthy Nuclei (%) [4]: 67% | Population Hoechst High Intensity Objects (%) [4]: 4% | Population Membrane Permeable-Phenotype (%) [4]: 56% | Population Mitochondria Different-Phenotype (%) [4]: 98% | Population Mitotic Cells (%) [4]: 25% | Population Normal (%) [4]: 95% | Population Pyknosed Nuclei (%) [4]: 19% | Population Tubulin-Different-Phenotype (%) [4]: 98% | Total Cell Count [4]: 60 | Population Apoptotic (%) [5]: 73% | Population Fragmented Nuclei (%) [5]: 7% | Population Healthy Nuclei (%) [5]: 78% | Population Hoechst High Intensity Objects (%) [5]: 8% | Population Membrane Permeable-Phenotype (%) [5]: 10% | Population Mitochondria Different-Phenotype (%) [5]: 27% | Population Mitotic Cells (%) [5]: 26% | Population Normal (%) [5]: 91% | Population Pyknosed Nuclei (%) [5]: 13% | Population Tubulin-Different-Phenotype (%) [5]: 45% | Total Cell Count [5]: 175 | Population Apoptotic (%) [6]: 60% | Population Fragmented Nuclei (%) [6]: 11% | Population Healthy Nuclei (%) [6]: 73% | Population Hoechst High Intensity Objects (%) [6]: 4% | Population Membrane Permeable-Phenotype (%) [6]: 11% | Population Mitochondria Different-Phenotype (%) [6]: 25% | Population Mitotic Cells (%) [6]: 40% | Population Normal (%) [6]: 95% | Population Pyknosed Nuclei (%) [6]: 14% | Population Tubulin-Different-Phenotype (%) [6]: 23% | Total Cell Count [6]: 64 | Population Apoptotic (%) [7]: 95% | Population Fragmented Nuclei (%) [7]: 18% | Population Healthy Nuclei (%) [7]: 44% | Population Hoechst High Intensity Objects (%) [7]: 5% | Population Membrane Permeable-Phenotype (%) [7]: 75% | Population Mitochondria Different-Phenotype (%) [7]: 100% | Population Mitotic Cells (%) [7]: 4% | Population Normal (%) [7]: 94% | Population Pyknosed Nuclei (%) [7]: 36% | Population Tubulin-Different-Phenotype (%) [7]: 100% | Total Cell Count [7]: 119 | Population Apoptotic (%) [8]: 80% | Population Fragmented Nuclei (%) [8]: 15% | Population Healthy Nuclei (%) [8]: 57% | Population Hoechst High Intensity Objects (%) [8]: 4% | Population Membrane Permeable-Phenotype (%) [8]: 80% | Population Mitochondria Different-Phenotype (%) [8]: 97% | Population Mitotic Cells (%) [8]: 19% | Population Normal (%) [8]: 95% | Population Pyknosed Nuclei (%) [8]: 26% | Population Tubulin-Different-Phenotype (%) [8]: 97% | Total Cell Count [8]: 72 | Population Apoptotic (%) [9]: 77% | Population Fragmented Nuclei (%) [9]: 8% | Population Healthy Nuclei (%) [9]: 79% | Population Hoechst High Intensity Objects (%) [9]: 3% | Population Membrane Permeable-Phenotype (%) [9]: 8% | Population Mitochondria Different-Phenotype (%) [9]: 16% | Population Mitotic Cells (%) [9]: 22% | Population Normal (%) [9]: 96% | Population Pyknosed Nuclei (%) [9]: 11% | Population Tubulin-Different-Phenotype (%) [9]: 30% | Total Cell Count [9]: 243 | Population Apoptotic (%) [10]: 25% | Population Fragmented Nuclei (%) [10]: 12% | Population Healthy Nuclei (%) [10]: 82% | Population Hoechst High Intensity Objects (%) [10]: 4% | Population Mitochondria Different-Phenotype (%) [10]: 12% | Population Mitotic Cells (%) [10]: 75% | Population Normal (%) [10]: 95% | Population Pyknosed Nuclei (%) [10]: 4% | Population Tubulin-Different-Phenotype (%) [10]: 20% | Total Cell Count [10]: 89 | Population Apoptotic (%) [11]: 87% | Population Fragmented Nuclei (%) [11]: 25% | Population Healthy Nuclei (%) [11]: 30% | Population Hoechst High Intensity Objects (%) [11]: 8% | Population Membrane Permeable-Phenotype (%) [11]: 78% | Population Mitochondria Different-Phenotype (%) [11]: 96% | Population Mitotic Cells (%) [11]: 12% | Population Normal (%) [11]: 91% | Population Pyknosed Nuclei (%) [11]: 43% | Population Tubulin-Different-Phenotype (%) [11]: 100% | Total Cell Count [11]: 159 | Population Apoptotic (%) [12]: 92% | Population Fragmented Nuclei (%) [12]: 15% | Population Healthy Nuclei (%) [12]: 50% | Population Hoechst High Intensity Objects (%) [12]: 7% | Population Membrane Permeable-Phenotype (%) [12]: 84% | Population Mitochondria Different-Phenotype (%) [12]: 97% | Population Mitotic Cells (%) [12]: 7% | Population Normal (%) [12]: 92% | Population Pyknosed Nuclei (%) [12]: 34% | Population Tubulin-Different-Phenotype (%) [12]: 97% | Total Cell Count [12]: 91
